Measurements of several laboratories.
Cell line: HCT-116
Read-out: cell growth or viability

COc1ccc(-c2cc(-c3ccc(Cl)cc3)c3c(=O)n(C)c(=O)n(C)c3n2)cc1
IC50 (MTT; 48 h): 7.54 µM

COc1ccc(C(=O)Nc2ccc(-n3cc(CNc4nc(OC)nc(OC)n4)nn3)cc2)cc1
IC50 (MTT; 72 h): 0.0595 µM

O=C(O)c1cccnc1Nc1cccc(C(F)(F)F)c1
GI50 (CCK-8; 72 h): > 40 µM

COc1nc(NCc2cn(-c3ccc(C(=O)Nc4ccc(Br)cc4)cc3)nn2)nc(OC)n1
IC50 (MTT; 72 h): 0.0279 µM

CC(=NNC(=O)COc1ccc2c(C)c(Cc3ccccc3)c(=O)oc2c1C)c1ccc(Br)cc1
viability (MTT; 100 µg/mL): 33.6%

COc1cc2ncnc(Nc3ccc4c(c3)/C(=C/c3ccccc3)C(=O)N4)c2cc1OC
IC50 (MTT): 25.7 µM

COc1ccc(-c2cc(-c3ccccc3Cl)c3c(=O)[nH]c(=O)[nH]c3n2)cc1
IC50 (MTT; 48 h): 13.4 µM

COc1nc(NCc2cn(-c3ccc(NC(=O)c4ccc(F)cc4)cc3)nn2)nc(OC)n1
IC50 (MTT; 72 h): 0.0122 µM

C=CC(=O)c1cccnc1Nc1cc(C(F)(F)F)ccc1OC
GI50 (CCK-8; 72 h): 12.3 µM

COc1nc(NCc2cn(-c3ccc(NC(=O)c4ccc(Cl)cc4)cc3)nn2)nc(OC)n1
IC50 (MTT; 72 h): 0.0338 µM

COc1ccc(-c2cc(-c3ccc(OC)cc3)c3c(=O)[nH]c(=O)[nH]c3n2)cc1
IC50 (MTT; 48 h): 6.59 µM

COc1nc(NCc2cn(-c3ccc(C(=O)Nc4ccc(F)cc4)cc3)nn2)nc(OC)n1
IC50 (MTT; 72 h): 0.0341 µM

COc1ccc(-c2cc(-c3cccc(Br)c3)c3c(=O)[nH]c(=O)[nH]c3n2)cc1
IC50 (MTT; 48 h): 9.77 µM

C=CC(=O)c1cccnc1Nc1cccc(C(F)(F)F)c1
GI50 (CCK-8; 72 h): 34.9 µM

Cc1nc(Nc2ccc3c(c2)/C(=C/c2ccccc2Cl)C(=O)N3)c2ccccc2n1
IC50 (MTT): 3.67 µM

COc1nc(NCc2cn(-c3ccc(NC(=O)c4ccccc4)cc3)nn2)nc(OC)n1
IC50 (MTT; 72 h): 0.0608 µM

Cc1nc(Nc2ccc3c(c2)C(C)(C)C(=O)N3C)c2ccccc2n1
IC50 (MTT): > 50 µM

COc1ccc(-c2cc(-c3cc(OC)ccc3OC)c3c(=O)n(C)c(=O)n(C)c3n2)cc1
IC50 (MTT; 48 h): 11.1 µM

COc1cc2ncnc(N(C)c3ccc4c(c3)/C(=C/c3cccc(Cl)c3)C(=O)N4C)c2cc1OC
IC50 (MTT): 7.52 µM

COc1ccc(NC(=O)c2ccc(-n3cc(CNc4nc(OC)nc(OC)n4)nn3)cc2)cc1
IC50 (MTT; 72 h): 0.0123 µM

COc1ccc(-c2cc(-c3ccc(C)cc3)nc3[nH]c(=O)[nH]c(=O)c23)cc1OC
IC50 (MTT; 48 h): 19 µM

Cc1nc(N(C)c2ccc3c(c2)/C(=C/c2ccccc2Cl)C(=O)N3C)c2ccccc2n1
IC50 (MTT): 4.11 µM

Cc1ccc(-c2cc(-c3ccc(N(C)C)cc3)c3c(=O)[nH]c(=O)[nH]c3n2)cc1
IC50 (MTT; 48 h): 7.66 µM

Cc1nc(Nc2ccc3c(c2)/C(=C/c2ccccc2)C(=O)N3Cc2ccccc2)c2ccccc2n1
IC50 (MTT): 3.39 µM

Cc1ccc(-c2cc(-c3c(Cl)cccc3Cl)c3c(=O)[nH]c(=O)[nH]c3n2)cc1
IC50 (MTT; 48 h): 28 µM

Cc1nc(Nc2ccc3c(c2)CC(=O)N3)c2ccccc2n1
IC50 (MTT): 12.3 µM
